Tests used:
Plasmodium falciparum = assay: Antimalarial activity against Plasmodium falciparum NF54 infected in human erythrocytes assessed as reduction in [3H]hypoxanthine incorporation preincubated for 48 hrs followed by [3H]hypoxanthine addition measured after 24 hrs by liquid scintillation counting; assay type: functional, organism-based
Procedure, shortened: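 Chloroquine-sensitive P. falciparum NF54 was tested in a modified [3H]hypoxanthine incorporation assay. Test compounds were run up to 20 μM, and fusidic acid was tested above that. Chloroquine, artesunate and fusidic acid served as positive controls. Compound purity was ≥95%. IC50 is the mean of at least 2 independent experiments.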

[1] = Selectivity index, ratio of IC50 for CHO cells to IC50 for Plasmodium falciparum NF54 infected in human erythrocytes; assay type: toxicity, cell-based; conditions: Chinese hamster, read-out: Ratio IC50
Procedure, shortened: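 SI was calculated as the IC50 against Chinese hamster ovary (CHO) cells divided by the IC50 against P. falciparum NF54. The NF54 value came from the [3H]hypoxanthine incorporation assay. Emetine was the positive control for CHO cytotoxicity.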

CHO = assay: Cytotoxicity against CHO cells by MTT assay; assay type: cell-based; conditions: Cricetulus griseus
Procedure, shortened: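 Mammalian Chinese hamster ovary (CHO) cell line, with emetine as the positive control. Test samples were of ≥95% purity. Cytotoxicity is reported as IC50.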

SMILES	IC50 (Plasmodium falciparum)	selectivity ratio [1]	IC50 (CHO)
CC(=O)[C@@]12O[C@@H]1C[C@H]1[C@H]3CC=C4[C@@H](CC[C@@H](O)C4(C)C)[C@]3(C)C(=O)C[C@@]12C	> 20 µM	–	–
COC(=O)CC[C@@H](C)[C@H]1CC[C@@H]2[C@H]3[C@H](OC(C)=O)C[C@H]4C[C@H](OC(C)=O)CC[C@]4(C)[C@H]3C[C@H](OC(C)=O)[C@@]21C	3.45 µM	40.9	141 µM
CC(=O)O[C@H]1CC[C@@]2(C)C(=CC[C@@H]3[C@H]4CCC[C@@]4(C)CC[C@H]32)C1	> 20 µM	–	–
CC(=O)O[C@H]1CC[C@]2(C)[C@H]3CC[C@@]4(C)[C@H](CC[C@@H]4[C@H](C)CCCC(C)C)[C@@H]3C[C@@H](O)[C@]2(O)C1	> 20 µM	–	–
CC(=O)O[C@H]1CC[C@@H]2[C@H]3CC[C@@]4(O)[C@H](CCC[C@@H]4O)[C@H]3CC[C@]12C	> 20 µM	–	–
CC(C)CCC[C@@H](C)[C@H]1CC[C@@H]2[C@@H]3C[C@H](O)[C@]4(O)C(=O)CCC[C@]4(C)[C@H]3CC[C@@]21C	> 20 µM	–	–
CC[C@H]1CC[C@@]2(C)[C@H]3C[C@H]4O[C@@]45[C@@H](CC[C@@H](O)C5(C)C)[C@@H]3C(=O)C[C@@]12C	> 20 µM	–	–
CC(=O)O[C@H]1C[C@@H](O)[C@]2(O)CC[C@@H]3[C@H]4CC[C@H]([C@H](C)CCCC(C)C)[C@@]4(C)CC[C@@H]3[C@@]2(C)C1	13.1 µM	–	–
CC(=O)OC[C@@]12C(=O)C[C@@]3(C)[C@H](C(C)=O)CC[C@@]3(C)[C@@H]1C[C@H]1O[C@@]13[C@H]2CC[C@@H](OC(C)=O)C3(C)C	> 20 µM	–	–
COc1ccc2c(c1)CC[C@@H]1[C@@H]2CC[C@]2(C)C3(CC[C@@]12C=O)SCCS3	> 20 µM	–	–
CC(=O)O[C@H]1C[C@@H]2[C@H]3CC[C@H]([C@H](C)CCCC(C)C)[C@@]3(C)CC[C@@H]2[C@@]2(C)CCC[C@@H](O)[C@]12O	> 20 µM	–	–
CC(=O)O[C@@H]1CC[C@]2(C)[C@H]3CC[C@@]4(C)[C@@H]([C@@H](C)CCCC(C)C)CC[C@H]4[C@@H]3CC[C@@]2(O)[C@@H]1O	> 20 µM	–	–
CC(=O)O[C@H]1C(=O)C[C@@H]2C(=CC[C@H]3[C@@]2(C)C(=O)C[C@]2(C)C(C(C)=O)=CC[C@@]32C)C1(C)C	19.8 µM	–	–
C[C@@H]1CC[C@@]2(OC1)O[C@H]1C[C@H]3[C@@H]4CC[C@H]5C[C@@H](O)CC[C@]5(C)C4=CC(=O)[C@]3(C)[C@H]1[C@@H]2C	> 20 µM	–	–
CC(=O)O[C@H]1CC[C@@H]2[C@@H]3C[C@H](OC(C)=O)[C@@]45O[C@@H]4CCC[C@]5(C)[C@H]3CC[C@]12C	> 20 µM	–	–
CC(=O)O[C@@H]1C[C@@]2(C)[C@@H]3CC=C4[C@@H](CC(=O)C4(C)C)[C@]3(C)C(=O)C[C@]2(C)[C@H]1C(C)=O	> 20 µM	–	–
CC(=O)O[C@H]1CC[C@@H]2[C@H]3C[C@@H](O)[C@@]4(O)CCCC[C@H]4[C@@H]3CC[C@]12C	> 20 µM	–	–
COc1ccc2c(c1)CC[C@@H]1[C@H]3[C@H](OCc4ccccc4)CC4(OCCO4)[C@H]3CC[C@@H]21	7 µM	–	–
COc1ccc2c(c1)CC[C@H]1[C@@H]2CC[C@@]2(C)[C@]13C=C[C@@]2(C(C)=O)[C@@H](S(=O)(=O)c1ccccc1)C3	> 20 µM	–	–
CC(=O)OC(C)(C)/C=C/C(=O)[C@](C)(O)[C@H]1[C@@H](O)C[C@@]2(C)[C@@H]3CC=C4[C@@H](CC[C@H](O)C4(C)C)[C@]3(CO)C(=O)C[C@]12C	1.76 µM	4.83	8.51 µM
CC1(C)CCC[C@H]2[C@]3(C)CC[C@]4(C)CCC[C@H]4[C@H]3C[C@@H](O)[C@@]21O	15.8 µM	–	–
CC(=O)O[C@@H]1C[C@H]2[C@@](C)(C(=O)C[C@]3(C)[C@@H](C(C)=O)CC[C@@]23C)[C@@H]2CCC(=O)C(C)(C)[C@@]12O	> 20 µM	–	–
CC(=O)OC(C)(C)/C=C/C(=O)[C@](C)(O)[C@H]1[C@H](O)C[C@@]2(C)[C@@H]3CC=C4[C@@H](C[C@H](O)C(=O)C4(C)C)[C@]3(C)C(=O)C[C@]12C	1.39 µM	1.43	1.99 µM
C[C@H]1[C@H](OC(=O)CCC(=O)O)O[C@@H]2O[C@@]3(C)CC[C@H]4[C@H](C)CC[C@@H]1[C@@]24OO3 [ARTESUNATE]	0.004 µM	–	–
C[C@H](CCC(=O)O)[C@H]1CC[C@H]2[C@@H]3[C@H](O)C[C@@H]4C[C@H](O)CC[C@]4(C)[C@H]3C[C@H](O)[C@]12C [CHOLIC ACID]	> 20 µM	–	–
CC(=O)OC(C)(C)/C=C/C(=O)[C@](C)(O)[C@H]1[C@H](O)C[C@@]2(C)[C@@H]3CC=C4[C@@H](C[C@H](O)C(=O)C4(C)C)[C@]3(CO)C(=O)C[C@]12C [CUCURBITACIN A]	2.92 µM	18.9	55.2 µM
C[C@@H]1CC[C@@]2(OC1)O[C@H]1C[C@H]3[C@@H]4CC=C5C[C@@H](O)CC[C@]5(C)[C@H]4CC[C@]3(C)[C@H]1[C@@H]2C [DISOGENIN]	> 20 µM	–	–
CC(=O)O[C@H]1C[C@@]2(C)[C@@H](C[C@@H](O)[C@H]3[C@@]4(C)CC[C@@H](O)[C@@H](C)[C@@H]4CC[C@@]32C)/C1=C(\CCC=C(C)C)C(=O)O [FUSIDIC ACID]	–	–	194 µM

Reference: ChEMBL document CHEMBL4261504, “Identification of steroid-like natural products as antiplasmodial agents by 2D and 3D similarity-based virtual screening” (Medchemcomm, 2017)
